# Test results: ChEMBL document CHEMBL3792365, “Dioxol and dihydrodioxin analogs of 2- and 3-phenylacetonitriles as potent anti-cancer agents with nanomolar activity against a variety of human cancer cells” (2016)
# Assays:
# Format in all cases: functional
# [1] = Growth inhibition of human PC3 cells after 48 hrs by sulforhodamine B assay; conditions: PC-3, 48 h
# How it was run: (§1)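 Five-dose concentration series run across a panel of 60 human tumour cell lines. GI50 is taken as the drug concentration giving a 50% reduction in net protein increase relative to untreated control cells.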
# MCF7 [2] = experiment: Growth inhibition of human MCF7 cells after 48 hrs by sulforhodamine B assay; conditions: MCF7, 48 h
# How it was run: (§2)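 Five-dose testing against a 60-line human tumor cell panel. GI50 is the drug concentration giving a 50% reduction in net protein increase relative to untreated control cells.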
# [3] = Growth inhibition of human HOP92 cells at 10 uM after 48 hrs by sulforhodamine B assay; conditions: HOP-92, 48 h, values are per cent of control
# SR [4] = experiment: Growth inhibition of human SR cells after 48 hrs by sulforhodamine B assay; how it was run: as §1
# MCF7 [5] = experiment: Growth inhibition of human MCF7 cells at 10 uM after 48 hrs by sulforhodamine B assay; conditions: MCF7, 48 h, values are per cent of control
# NCI-H23 = experiment: Growth inhibition of human NCI-H23 cells after 48 hrs by sulforhodamine B assay; conditions: NCI-H23, 48 h; how it was run: as §1
# CCRF-CEM = experiment: Growth inhibition of human CCRF-CEM cells at 10 uM after 48 hrs by sulforhodamine B assay; conditions: values are per cent of control
# [6] = Growth inhibition of human RPMI8226 cells at 10 uM after 48 hrs by sulforhodamine B assay; conditions: RPMI-8226, 48 h, values are per cent of control
# [7] = Growth inhibition of human OVCAR3 cells at 10 uM after 48 hrs by sulforhodamine B assay; conditions: OVCAR-3, 48 h, values are per cent of control
# [8] = Growth inhibition of human SKOV3 cells after 48 hrs by sulforhodamine B assay; conditions: SK-OV-3, 48 h; how it was run: as §1
# MDA-MB-468 = experiment: Growth inhibition of human MDA-MB-468 cells at 10 uM after 48 hrs by sulforhodamine B assay; conditions: MDA-MB-468, 48 h, values are per cent of control
# [9] = Growth inhibition of human MOLT4 cells at 10 uM after 48 hrs by sulforhodamine B assay; conditions: MOLT-4, 48 h, values are per cent of control
# [10] = Growth inhibition of human SNB19 cells at 10 uM after 48 hrs by sulforhodamine B assay; conditions: SNB-19, 48 h, values are per cent of control
# [11] = Growth inhibition of human PC3 cells at 10 uM after 48 hrs by sulforhodamine B assay; conditions: PC-3, 48 h, values are per cent of control
# [12] = Growth inhibition of human Caki1 cells after 48 hrs by sulforhodamine B assay; conditions: CAKI-1, 48 h; how it was run: as §2
# MDA-MB-231 = experiment: Growth inhibition of human MDA-MB-231 cells after 48 hrs by sulforhodamine B assay; conditions: MDA-MB-231, 48 h; how it was run: as §2
# [13] = Growth inhibition of human UACC257 cells at 10 uM after 48 hrs by sulforhodamine B assay; conditions: UACC-257, 48 h, values are per cent of control
# U-251 [14] = experiment: Growth inhibition of human U251 cells at 10 uM after 48 hrs by sulforhodamine B assay; conditions: U-251, 48 h, values are per cent of control
# [15] = Growth inhibition of human SF539 cells after 48 hrs by sulforhodamine B assay; conditions: SF-539, 48 h; how it was run: as §1
# [16] = Growth inhibition of human HOP92 cells after 48 hrs by sulforhodamine B assay; conditions: HOP-92, 48 h; how it was run: as §2
# [17] = Growth inhibition of human NCI-ADR-RES cells after 48 hrs by sulforhodamine B assay; how it was run: as §1
# [18] = Growth inhibition of human BT549 cells at 10 uM after 48 hrs by sulforhodamine B assay; conditions: BT-549, 48 h, values are per cent of control
# [19] = Growth inhibition of human UO31 cells after 48 hrs by sulforhodamine B assay; conditions: UO-31, 48 h
# How it was run: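 Five-dose testing across the 60-line human tumour cell panel. GI50 is the drug concentration that gives a 50% reduction in net protein increase relative to control cells.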
# KM12 [20] = experiment: Growth inhibition of human KM12 cells at 10 uM after 48 hrs by sulforhodamine B assay; conditions: KM12, 48 h, values are per cent of control
# MDA-MB-435 [21] = experiment: Growth inhibition of human MDA-MB-435 cells after 48 hrs by sulforhodamine B assay; conditions: MDA-MB-435, 48 h; how it was run: as §2
# KM12 [22] = experiment: Growth inhibition of human KM12 cells after 48 hrs by sulforhodamine B assay; conditions: KM12, 48 h; how it was run: as §2
# Malme-3M = experiment: Growth inhibition of human MALME-3M cells at 10 uM after 48 hrs by sulforhodamine B assay; conditions: values are per cent of control
# [23] = Growth inhibition of human DU145 cells after 48 hrs by sulforhodamine B assay; conditions: DU-145, 48 h; how it was run: as §2
# SR [24] = experiment: Growth inhibition of human SR cells at 10 uM after 48 hrs by sulforhodamine B assay; conditions: values are per cent of control
# [25] = Growth inhibition of human HOP62 cells at 10 uM after 48 hrs by sulforhodamine B assay; conditions: HOP-62, 48 h, values are per cent of control
# [26] = Growth inhibition of human HOP62 cells after 48 hrs by sulforhodamine B assay; conditions: HOP-62, 48 h; how it was run: as §2
# NCI-H226 = experiment: Growth inhibition of human NCI-H226 cells at 10 uM after 48 hrs by sulforhodamine B assay; conditions: NCI-H226, 48 h, values are per cent of control
# SK-MEL-5 = experiment: Growth inhibition of human SK-MEL-5 cells after 48 hrs by sulforhodamine B assay; conditions: SK-MEL-5, 48 h; how it was run: as §1
# [27] = Growth inhibition of human HL-60(TB) cells after 48 hrs by sulforhodamine B assay; conditions: HL-60, 48 h
# How it was run: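 Five-dose study across the 60-cell human tumour panel. GI50 is the drug concentration giving a 50% reduction in net protein increase relative to control cells.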
# [28] = Growth inhibition of human HL-60(TB) cells at 10 uM after 48 hrs by sulforhodamine B assay; conditions: HL-60, 48 h, values are per cent of control
# [29] = Growth inhibition of human Hs 578T cells after 48 hrs by sulforhodamine B assay; how it was run: as §2
# [30] = Growth inhibition of human HCC2998 cells after 48 hrs by sulforhodamine B assay; conditions: HCC 2998, 48 h; how it was run: as §2
# U-251 [31] = experiment: Growth inhibition of human U251 cells after 48 hrs by sulforhodamine B assay; conditions: U-251, 48 h; how it was run: as §1
# MDA-MB-435 [32] = experiment: Growth inhibition of human MDA-MB-435 cells at 10 uM after 48 hrs by sulforhodamine B assay; conditions: MDA-MB-435, 48 h, values are per cent of control
# NCI-H522 = experiment: Growth inhibition of human NCI-H522 cells after 48 hrs by sulforhodamine B assay; conditions: NCI-H522, 48 h; how it was run: as §1
# [33] = Growth inhibition of human SF268 cells after 48 hrs by sulforhodamine B assay; conditions: SF-268, 48 h; how it was run: as §1
# [34] = Growth inhibition of human HCT15 cells after 48 hrs by sulforhodamine B assay; conditions: HCT-15, 48 h; how it was run: as §2
# [35] = Growth inhibition of human SW620 cells after 48 hrs by sulforhodamine B assay; conditions: SW-620, 48 h; how it was run: as §1
smiles,measurement,setting,value
N#C/C(=C\c1cc2ccccc2s1)c1ccc2c(c1)OCO2,GI50,[1],60 nM
same,GI50,MCF7 [2],90 nM
same,"growth, % of control at 10 µM",[3],60.8%
same,GI50,SR [4],30 nM
same,"growth, % of control at 10 µM",MCF7 [5],16.3%
same,GI50,NCI-H23,0.32 µM
same,"growth, % of control at 10 µM",CCRF-CEM,16.8%
same,"growth, % of control at 10 µM",[6],9.3%
same,"growth, % of control at 10 µM",[7],-29.5%
same,GI50,[8],60 nM
same,"growth, % of control at 10 µM",MDA-MB-468,14.1%
same,"growth, % of control at 10 µM",[9],17.4%
same,"growth, % of control at 10 µM",[10],46.4%
same,"growth, % of control at 10 µM",[11],25.8%
same,GI50,[12],50 nM
same,GI50,MDA-MB-231,180 nM
same,"growth, % of control at 10 µM",[13],72.8%
same,"growth, % of control at 10 µM",U-251 [14],18.4%
same,GI50,[15],40 nM
same,GI50,[16],17 µM
same,GI50,[17],40 nM
same,"growth, % of control at 10 µM",[18],56.4%
same,GI50,[19],0.08 µM
same,"growth, % of control at 10 µM",KM12 [20],6%
same,GI50,MDA-MB-435 [21],20 nM
same,GI50,KM12 [22],50 nM
same,"growth, % of control at 10 µM",Malme-3M,55.1%
same,GI50,[23],0.21 µM
same,"growth, % of control at 10 µM",SR [24],13.5%
same,"growth, % of control at 10 µM",[25],58.5%
same,GI50,[26],70 nM
same,"growth, % of control at 10 µM",NCI-H226,28.7%
same,GI50,SK-MEL-5,60 nM
same,GI50,[27],30 nM
same,"growth, % of control at 10 µM",[28],0.5%
same,GI50,[29],80 nM
same,GI50,[30],0.27 µM
same,GI50,U-251 [31],60 nM
same,"growth, % of control at 10 µM",MDA-MB-435 [32],-37.2%
same,GI50,NCI-H522,20 nM
same,GI50,[33],1.64 µM
same,GI50,[34],40 nM
same,GI50,[35],50 nM
N#C/C(=C\c1cccc2ccccc12)c1ccc2c(c1)OCO2,GI50,[1],5520 nM
same,GI50,MCF7 [2],1990 nM
same,GI50,SR [4],1600 nM
same,"growth, % of control at 10 µM",MCF7 [5],26.1%
same,GI50,NCI-H23,6.45 µM
same,"growth, % of control at 10 µM",CCRF-CEM,52.3%
same,"growth, % of control at 10 µM",[6],77%
same,"growth, % of control at 10 µM",[7],46.8%
same,GI50,[8],3580 nM
same,"growth, % of control at 10 µM",MDA-MB-468,25.9%
same,"growth, % of control at 10 µM",[10],82.1%
same,"growth, % of control at 10 µM",[11],80.1%
same,GI50,[12],4180 nM
same,GI50,MDA-MB-231,5110 nM
same,"growth, % of control at 10 µM",[13],103%
same,"growth, % of control at 10 µM",U-251 [14],47.3%
same,GI50,[15],2710 nM
same,GI50,[16],4.55 µM
same,GI50,[17],2520 nM
same,"growth, % of control at 10 µM",[18],51.8%
same,GI50,[19],6.48 µM
same,"growth, % of control at 10 µM",KM12 [20],39.2%
same,GI50,MDA-MB-435 [21],430 nM
same,GI50,KM12 [22],3770 nM
same,"growth, % of control at 10 µM",Malme-3M,73.3%
same,GI50,[23],6.94 µM
same,"growth, % of control at 10 µM",SR [24],23.8%
same,"growth, % of control at 10 µM",[25],75.9%
same,GI50,[26],3770 nM
same,"growth, % of control at 10 µM",NCI-H226,83%
same,GI50,SK-MEL-5,3200 nM
same,GI50,[27],3500 nM
same,GI50,[29],3540 nM
same,GI50,[30],11 µM
same,GI50,U-251 [31],3850 nM
same,"growth, % of control at 10 µM",MDA-MB-435 [32],-28.5%
same,GI50,NCI-H522,2890 nM
same,GI50,[33],8.99 µM
same,GI50,[34],1770 nM
same,GI50,[35],3720 nM
